Rows were chosen to be rich in hits. Some 3.8% of all compounds tested hit in one or more screens of this group.
Granule exo inh = LAMP-1 surface exposure blockers, TALL-104 cells – cell-based, flow cytometry, MLPCN library, primary screen; TALL-104 LAMP-1 surface exposure; cells stimulated with thapsigargin and PMA; inhibition, % at 10 µM; hit rate 0.66% among 360,000;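 active = inhibition above about 55%, limit read from the data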
MPTP inh = mitochondrial permeability transition pore inhibitors, primary screen, biochemical, isolated mouse mitochondria, absorbance; hit rate 1.4% among 360,000; inhibition, % at 10 µM; Ca2+ swelling absorbance, 30 min;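 active = inhibition of 50% or more, scaled per plate between neutral and stimulator controls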;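 note: 0% = DMSO wells given calcium and 100% = 1 mM EGTA wells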
T cell HTS = modulators of CD8 T cell-vesicle binding, primary screen, mouse 2C CD8+ T cells, flow cytometry; 2C CD8+ T cell-vesicle binding; active compounds read low; response (vesicle binding), % at 7 µM; hit rate 0.068% among 330,000;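 active = response, share of CD8 T cells binding vesicles, and their 90th percentile fluorescence all below set limits, cut at about 80% in these data, passing the limit was not always enough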;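 note: values below 100% mean blocked vesicle binding to the CD8+ T cells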
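incubation = binding step 1.5 h, 37 °C, antibody labelling 20 min, ice | test system = 2C mouse CD8+ T cells | read-out basis = percent CD8+ FL2 mean versus row control | controls = Peptide-free naked vesicles (low) and QL9 vesicles with 0.7% DMSO vehicle (high) | detection = flow cytometry of vesicle-bound cells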
rCAG RNA binder = binders of r(CAG) RNA repeats, primary screen, biochemical, fluorescence; AID 651821, 2012; r(CAG) RNA repeat, TO-PRO-1 dye displacement fluorescence; hit rate 1.3% among 370,000; inhibition, % at 3 µM;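 active = inhibition above the plate cutoff, the mean of all test compounds on that plate plus 3 SD, cut at about 35% in these data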;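 note: 0% = DMSO alone and 100% = 100 µM mitoxantrone as full dye displacement; higher means more dye released from RNA so lower well fluorescence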
Beta2AR agonist = beta2AR agonists driving receptor internalization, primary screen, cell-based, FAP fluorogen, flow cytometry; Am2.2-beta2AR cells; response, % (no concentration beside the values); AID 504454, 2011; hit rate 0.43% among 340,000;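 active = response above a set limit, near 3 SD of response in nonfluorescent compounds, cut at about 42% in these data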
Target sequence (P07550 whole entry, looked up): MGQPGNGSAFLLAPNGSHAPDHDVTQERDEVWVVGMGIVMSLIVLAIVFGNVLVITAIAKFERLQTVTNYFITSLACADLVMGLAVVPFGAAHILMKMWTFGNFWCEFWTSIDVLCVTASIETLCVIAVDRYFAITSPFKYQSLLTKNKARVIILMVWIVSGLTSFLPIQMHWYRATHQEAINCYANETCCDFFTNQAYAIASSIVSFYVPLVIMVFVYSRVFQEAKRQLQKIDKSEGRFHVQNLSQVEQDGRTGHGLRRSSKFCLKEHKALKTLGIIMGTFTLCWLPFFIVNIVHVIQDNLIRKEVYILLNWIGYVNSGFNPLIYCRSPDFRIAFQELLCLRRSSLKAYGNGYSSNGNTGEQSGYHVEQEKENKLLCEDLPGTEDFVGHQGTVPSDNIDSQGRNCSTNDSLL
V-ATPase pH = regulators of yeast V-ATPase proton pumping, primary screen, pHLuorin cytosolic pH fluorescence; S. cerevisiae; response, % at 10 µM; hit rate 0.37% among 350,000; AID 504577, 2011; in the data active = response mostly above about 7.3%, no sharp cut-off; inactive = mostly below about 5.4%; note: actives read high
MPTP counter = fluorescence retest of MPTP screen hits in isolated mitochondria, single concentration; shares compounds with MPTP inh; membrane potential, Rhodamine 123 fluorescence; inhibition, % at 10 µM; hit rate 78% among 5,000; in the data active = inhibition above about 22%;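 note: 0% = DMSO vehicle and 100% = positive control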
MPTP swell DR = mitochondrial permeability transition pore inhibitors, dose response, biochemical, absorbance, uHTS hits; IC50, µM; isolated mitochondria swelling; hit rate 58% among 780; shares compounds with MPTP inh; in the data active = IC50 below about 20 µM
MPTP counter DR = fluorescent counter-screen in isolated mitochondria, dose response, counter-screen for MPTP inhibitor project, biochemical, fluorescence, uHTS hits; hit rate 49% among 780; isolated mitochondria counterscreen, fluorescence read-out; AID 651564, 2012; shares compounds with MPTP inh; IC50, µM; in the data active = IC50 below about 80 µM
Active calls of the source: *; i = inactive; ? = inconclusive; · = not tested or not shown.

SMILES	Granule exo inh	MPTP inh	T cell HTS	rCAG RNA binder	Beta2AR agonist	V-ATPase pH	MPTP counter	others
CC(C)CC1C(C#N)=C(N)SC(N)=C1C#N	-2	62*	354	8	0	-1	78*
CC(C)NC(=O)N[C@H]1C[C@@H]2O[C@H](CO)CC[C@@H]2O[C@@H]1CCc1ccc(-c2ccc(F)cc2)cc1	·	·	·	-1	·	·	·
CCOC(=O)Cn1nc(C)c(NC(=O)c2ccc(Cl)c([N+](=O)[O-])c2)c1C	-4	61*	i	0	9	-6	77*
CCOc1cc(S(=O)(=O)NCc2ccncc2)ccc1Cl	-2	100*	152	3	-8	-1	101*
Cn1cc(CNCc2ccc(OC(F)(F)F)cc2)c(-c2ccc3c(c2)OCCO3)n1	3	102*	193	-9	3	-2	96*
O=C(/C=C/c1cc([N+](=O)[O-])ccc1OC(F)F)Nc1cccc([N+](=O)[O-])c1	-1	89*	84	-1	12	-2	10	MPTP swell DR=8.2*;MPTP counter DR=<2.5*
Cc1ccc(NC(=O)c2cccc3c2-c2ccccc2C3=O)c(C)c1	·	·	·	7	·	·	·
COc1cc(NS(=O)(=O)c2ccc(-n3cccn3)cc2)cc(OC)c1	17	60*	·	·	·	-5	71*
Cc1cn2c(N)c(/C=C3\C=Nc4ccccc43)c(=O)nc2s1	1	2	325	25	-6	-31	·
O=C(Cc1ccc(Br)cc1)Nc1ncc([N+](=O)[O-])s1	-6	74*	413	14	9	-1	82*
O=C(Nc1cc(Cl)cc(Cl)c1)c1coc(=O)c(Br)c1	8	81*	100	3	-6	0	87*
Nc1[nH]c(C(=O)c2ccccc2)c(-c2ccccc2)c1C(=O)NCCc1c[nH]c2ccccc12	·	·	·	11	·	·	·
COC(=O)C1=C(C)N(Cc2cccc(C(F)(F)F)c2)C(=NCc2ccccc2C(F)(F)F)NC1c1ccc(Cl)cc1 (configuration not stated)	·	·	·	3	·	·	·
CCN(CC)c1nc2c(c(=O)n(C)c(=O)n2C)n1CCCc1ccccc1	54	1	424	-11	-4	1	·
CC(=O)N1CCN(c2ccc(N3CCN(Cc4ccccc4)[C@H](C)C3)c(C)c2)[C@H](C)C1	·	·	·	0	·	·	·
CC(C)NC(=O)N[C@@H]1C[C@@H]2O[C@@H](CO)CC[C@@H]2O[C@@H]1CCc1ccc(-c2ccc(F)cc2)cc1	·	·	·	3	·	·	·
O=C(CSc1nc2[nH]c(=O)cc(O)c2s1)Nc1nncs1	-2	-3	·	0	22	-4	·
COc1ccccc1C(=O)Nc1ccc(S(=O)(=O)N2CCC(C)CC2)cc1	6	1	150	7	2	3	·
CC1(C)Oc2ccc(C(=O)N3CCCC3)cc2NC1=O	·	·	·	1	·	·	·
CCCCOC(=O)Nc1ccc(S(=O)(=O)Nn2cnnc2)cc1	-3	-2	334	2	10	0	·
C[C@@H]1C=CCCO[C@]12C(=O)N(Cc1ccc(F)cc1)c1ccccc12	·	·	·	-1	·	·	·
COc1cc(CNCc2ccncc2)cc(Br)c1OCc1ccccc1F	7	94*	424	-3	4	-2	65*
COc1ccccc1OCCSc1nc2ccc([N+](=O)[O-])cc2s1	4	76*	172	4	1	-3	87*
N#CC1=C(N)N2C(=C(C#N)C1c1cccc(Br)c1)Nc1ccccc12 (configuration not stated)	21	86*	111	7	-10	1	55*
CN(C)c1cccc2c(S(=O)(=O)NCC3CCN(C(=O)C(=O)c4cccs4)CC3)cccc12	·	·	·	10	·	·	·
SMILES	Granule exo inh	MPTP inh	T cell HTS	rCAG RNA binder	Beta2AR agonist	V-ATPase pH	MPTP counter	others
Cc1[nH]n(-c2ccc(Cl)cc2)c(=O)c1/C=N/c1nnc(-c2ccccc2)s1	-2	104*	785	9	-5	0	43*
COc1ccc(CN(C)C(C#Cc2ccccc2)Cc2ccccc2)c(OC)c1 (configuration not stated)	·	·	·	1	·	·	·
O=C(NC(NC(=S)Nc1c(Cl)cccc1Cl)C(Cl)(Cl)Cl)OCc1ccccc1 (configuration not stated)	0	100*	184	11	6	-1	67*
CCOC(=O)c1c(NC(=O)C2CCCCC2)sc2c1CCN(CC)C2	11	58*	587	-2	-16	6	-9	MPTP swell DR=15*;MPTP counter DR=>80
C=CCn1cccc(/C=C/C(=O)c2ccc(C(C)(C)C)cc2)c1=S	-4	77*	117	6	12	-1	4
COc1ccccc1NC(=S)NCc1ccccc1Cl	0	0	188	-2	-3	0	·
CCOC(=O)c1sc(NC(=O)Nc2ccc(Cl)cc2)cc1C	9	116*	107	25	5	3	47*
Cc1cc(C)c(CN2CCN(C(=O)Cn3cnc4c(OCc5ccccc5)ncnc43)CC2)c(C)c1	10	67*	254	6	10	4	84*
CCN(CC)c1ccc(/C=C2\C(=O)c3ccc(C(=O)O)cc3C2=O)cc1	7	70*	356	25	·	-1	-33
Cc1ccc(C)c(NC(=O)c2cccc3c2-c2ccccc2C3=O)c1	·	·	·	6	·	·	·
COc1cccc(/C=C2/Sc3ccc(C(=O)NCCN4CCCC4)cc3NC2=O)c1	?	55*	354	20	29	-3	-19	MPTP swell DR=6*;MPTP counter DR=77*
C#CCOCCOCCOCCNc1nc(N2CCN(C(=O)CCCCCCCCCCNC(=O)Cn3cc(CCCCCN)nn3)CC2)nc(N2CCN(C(=O)CCCCCCCCCCNC(=O)[C@H]([C@@H](C)CC)n3cc(CCCCCN)nn3)CC2)n1	0	163*	187	·	30	1	101*
CN1C(=S)SC(C)(C)C1N(O)C(=O)Nc1ccc(Cl)cc1 (configuration not stated)	0	1	182	-1	2	0	·
NC(=O)[C@@H]1CCCN1C(=O)[C@@H](Cc1ccccc1)NC(=O)[C@H]1O[C@@H](n2ccc(=O)[nH]c2=O)[C@H](O)[C@@H]1O	·	·	·	1	·	·	·
Cc1cccnc1CN1CCN(C(=O)c2cc(COc3ccc4ncccc4c3)on2)CC1	1	104*	154	-6	-8	-4	102*
Cc1ccccc1-n1nc(C(=O)c2cccs2)cc(-c2nc3ccccc3[nH]2)c1=N	-1	91*	514	5	19	-3	98*
